Test results from ChEMBL document CHEMBL3112575, “N¹,N¹-Dimethyl-N³-(3-(trifluoromethyl)phenethyl)propane-1,3-diamine, a new lead for the treatment of human African trypanosomiasis” (Eur J Med Chem, 2014).
pIC50: −log10 of the molar value.

Tested on: Trypanosoma brucei brucei
Test: Antitrypanosomal activity against bloodstream form of Trypanosoma brucei brucei 427 after 48 hrs by Alamar Blue staining based fluorescence assay
Format: functional, organism-based
Conditions: Trypanosoma brucei, 427, 48 h
How it was run: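 Starting inoculum 2×10³ bloodstream-form parasites per well in HMI-9 with 10% FBS, exposed to two-fold serial drug dilutions for 48 h at 37°C, 5% CO₂. Alamar Blue then added, with a further 4 h incubation. Fluorescence read at Ex 544/Em 590. Each plate included drug-free parasite wells and parasite-free, drug-free wells. IC₅₀ from three biological replicates, each the mean of three technical replicates.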

Question: With `CN(C)CCCNCc1cc(Br)c(O)c(Br)c1` as the compound, how does the pIC50 read?
Answer: < 5.10

Question: With `COc1ccc(Br)cc1CCNCCCN(C)C` as the compound, how does the pIC50 read?
Answer: < 5.10

Question: How did the pIC50 turn out when `COc1ccc(CNCCCN(C)C)cc1` was run?
Answer: < 5.10

Question: `COc1cc(CCNCCCN)c(Br)cc1Br` was tested. Which pIC50 did it give?
Answer: 5.70

Question: How did the pIC50 turn out when `COc1cccc(CCNCCCN(C)C)c1` was run?
Answer: < 5.10

Question: `CN(C)CCCNCCc1cccs1` was tested. Which pIC50 did it give?
Answer: < 5.10

Question: How did the pIC50 turn out when `CN(C)CCCNCCc1ccc(Cl)c(Cl)c1` was run?
Answer: < 5.10

Question: `CN(C)CCCNCCc1ccccc1F` was tested. Which pIC50 did it give?
Answer: < 5.10

Question: `COc1cc(CCNCCCN(C)C)c(Br)cc1Br` was tested. Which pIC50 did it give?
Answer: 6.52

Question: How did the pIC50 turn out when `COc1cc(CCN(CCCN(C)C)C(C)=O)c(Br)cc1Br` was run?
Answer: < 5.10

Question: With `CN(C)CCCNC1Cc2ccccc2C1` as the compound, how does the pIC50 read?
Answer: < 5.10

Question: With `C#CCCNCCc1cc(OC)c(Br)cc1Br` as the compound, how does the pIC50 read?
Answer: < 5.10

Question: `CN(C)CCCNCCc1ccc(F)cc1` was tested. Which pIC50 did it give?
Answer: < 5.10

Question: How did the pIC50 turn out when `CN(C)CCCNCc1ccc(O)cc1` was run?
Answer: < 5.10

Question: How did the pIC50 turn out when `CN(C)CCCNCCc1c(Cl)cccc1Cl` was run?
Answer: < 5.10

Question: How did the pIC50 turn out when `CN(C)CCCNCCc1c(F)cccc1Cl` was run?
Answer: < 5.10

Question: How did the pIC50 turn out when `COc1c(Br)cc(CNCCCN(C)C)cc1Br` was run?
Answer: < 5.10

Question: `CN(C)CCCNCCc1cccc(F)c1` was tested. Which pIC50 did it give?
Answer: < 5.10

Question: `CN(C)CCCNCc1cccc(O)c1` was tested. Which pIC50 did it give?
Answer: < 5.10

Question: How did the pIC50 turn out when `COc1cccc(CNCCCN(C)C)c1` was run?
Answer: < 5.10

Question: With `COc1c(Br)cc(Br)c(CNCCCN(C)C)c1Br` as the compound, how does the pIC50 read?
Answer: < 5.10

Question: With `CN(C)CCCNCCc1cccc(Br)c1` as the compound, how does the pIC50 read?
Answer: < 5.10

Question: How did the pIC50 turn out when `CN(C)CCCNCCc1ccc(Cl)cc1` was run?
Answer: < 5.10

Question: How did the pIC50 turn out when `CN(C)CCCNCCc1ccc(Br)cc1` was run?
Answer: < 5.10

Question: With `COc1ccc(CCNCCCN(C)C)cc1Cl` as the compound, how does the pIC50 read?
Answer: < 5.10

Question: With `CN(C)CCCNCCc1ccccc1Cl` as the compound, how does the pIC50 read?
Answer: < 5.10

Question: How did the pIC50 turn out when `CN(C)CCCNCCc1ccccc1Br` was run?
Answer: < 5.10

Question: With `COc1ccc(CCNCCCN(C)C)cc1Br` as the compound, how does the pIC50 read?
Answer: < 5.10

Question: With `C#CCN(CCCN(C)C)CCc1cc(OC)c(Br)cc1Br` as the compound, how does the pIC50 read?
Answer: < 5.10

Question: How did the pIC50 turn out when `CN(C)CCCNCCc1cccc(C(F)(F)F)c1` was run?
Answer: 6.30

Question: With `CN(C)CCCNCCc1cccc(Cl)c1` as the compound, how does the pIC50 read?
Answer: 6.15

Question: `COc1cc(CNCCCN(C)C)c(Br)cc1Br` was tested. Which pIC50 did it give?
Answer: 5.34

Question: `CN(C)CCCNCCc1ccc2ccccc2c1` was tested. Which pIC50 did it give?
Answer: 5.40

Question: How did the pIC50 turn out when `CN(C)CCCNCCc1ccc(Cl)cc1Cl` was run?
Answer: < 5.10

Question: `CN(C)CCCNCc1c(Br)cc(Br)c(O)c1Br` was tested. Which pIC50 did it give?
Answer: < 5.10

Question: How did the pIC50 turn out when `COc1cc(CCN2CCCC2)c(Br)cc1Br` was run?
Answer: < 5.10

Question: How did the pIC50 turn out when `COc1cc(CCNCCCO)c(Br)cc1Br` was run?
Answer: < 5.10

Question: `C#CCNCCc1cc(OC)c(Br)cc1Br` was tested. Which pIC50 did it give?
Answer: < 5.10

Question: How did the pIC50 turn out when `COc1ccc(Br)c(CCNCCCN(C)C)c1Br` was run?
Answer: 5.40

Question: With `CN(C)CCCNCc1cc(O)c(Br)cc1Br` as the compound, how does the pIC50 read?
Answer: 5.66
